Assay results taken from ChEMBL document CHEMBL1152410, “Cytotoxic pentacyclic triterpenoids from Combretum sundaicum and Lantana camara as inhibitors of Bcl-xL/BakBH3 domain peptide interaction” (J Nat Prod, 2009).

How the values were obtained:
KB = assay: Cytotoxicity against human KB cells; type: functional, cell-based
Summary of the method: (§1)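 Cell growth-inhibition assay run by a previously published procedure, with Taxotere as the reference compound.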

Bcl-2-like protein 1 = Bcl-2-like protein 1 (Homo sapiens, UniProt Q07817); assay: Binding affinity to Bcl-xL by fluorescein-labeled Bak-BH3 peptide competition binding assay
Bcl-2-like protein 1, sequence (Q07817 whole entry): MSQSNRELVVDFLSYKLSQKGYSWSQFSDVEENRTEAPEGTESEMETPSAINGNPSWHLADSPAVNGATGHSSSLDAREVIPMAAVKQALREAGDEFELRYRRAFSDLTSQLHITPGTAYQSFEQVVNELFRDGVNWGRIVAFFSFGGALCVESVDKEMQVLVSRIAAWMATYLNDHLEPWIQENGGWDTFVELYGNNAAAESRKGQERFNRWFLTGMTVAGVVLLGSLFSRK
Summary of the method: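 Fluorescence polarization displacement: test compound competes with fluorescein-labeled Bak BH3-domain peptide for binding to Bcl-xL. Ki is derived as the dissociation constant at equilibrium against this reference ligand. Unlabeled Bak(BH3) peptide and a substituted terphenyl derivative serve as positive controls. Runs are done in duplicate.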

HCT-116 = assay: Cytotoxicity against human HCT116 cells; type: functional, cell-based; summary of the method: as §1
MCF7 = assay: Cytotoxicity against human MCF7 cells; type: functional, cell-based; summary of the method: as §1
L1210 = assay: Cytotoxicity against mouse L1210 cells; type: functional, cell-based; summary of the method: as §1

| Structure (SMILES) | IC50 (KB) [µM] | Ki (Bcl-2-like protein 1) [µM] | IC50 (HCT-116) [µM] | IC50 (MCF7) [µM] | IC50 (L1210) [µM] |
| --- | --- | --- | --- | --- | --- |
| CC(=O)OC[C@]1(C)[C@@H](OC(C)=O)C[C@H](O[C@@H]2O[C@@H](C)[C@H](O)[C@@H](O)[C@H]2O)[C@]2(C)[C@H]3CC=C4[C@H]5C[C@](C)(C(=O)O)CC[C@]5(C)CC[C@@]4(C)[C@]3(C)CC[C@@H]12 | 8.2 | 7.2 | 8 | 10.5 |  |
| CC(=O)OC[C@]1(C)[C@@H](OC(C)=O)C[C@H](O)[C@]2(C)[C@H]3CC=C4[C@H]5C[C@](C)(C(=O)O)CC[C@]5(C)CC[C@@]4(C)[C@]3(C)CC[C@@H]12 | 5.4 | 17.8 | 4.7 | 6 |  |
| COC(=O)[C@]1(C)CC[C@]2(C)CC[C@]3(C)C(=CC[C@@H]4[C@@]5(C)[C@@H](O[C@@H]6O[C@@H](C)[C@H](O)[C@@H](O)[C@H]6O)C[C@H](O)[C@@](C)(COC(C)=O)[C@@H]5CC[C@]43C)[C@H]2C1 | 0.7 | > 100 | 0.4 | 0.5 |  |
| CC(C)=CC(=O)O[C@@H]1CC(C)(C)C[C@@H]2C3=CC[C@@H]4[C@@]5(C)CCC(=O)[C@](C)(CO)[C@@H]5CC[C@@]4(C)[C@]3(C)CC[C@]21C(=O)O | 35.5 | 5.3 | 11.4 | 42.5 | 12.3 |
| COC(=O)[C@]1(C)CC[C@]2(C)CC[C@]3(C)C(=CC[C@@H]4[C@@]5(C)[C@@H](O[C@@H]6O[C@@H](C)[C@H](O)[C@@H](O)[C@H]6O)C[C@H](OC(C)=O)[C@@](C)(COC(C)=O)[C@@H]5CC[C@]43C)[C@H]2C1 | 0.9 | > 100 | 0.3 | 0.6 |  |
| COC(=O)[C@]1(C)CC[C@]2(C)CC[C@]3(C)C(=CC[C@@H]4[C@@]5(C)[C@@H](O)C[C@H](O)[C@@](C)(COC(C)=O)[C@@H]5CC[C@]43C)[C@H]2C1 | 2.9 | > 100 | 1.7 | 4.6 |  |
| CC(=O)O[C@@]12CO[C@@H]1C[C@H](O)[C@@]1(C)C(=O)[C@H](O)C3=C(C)[C@@H](OC(=O)[C@H](O)[C@@H](NC(=O)OC(C)(C)C)c4ccccc4)C[C@@](O)([C@@H](OC(=O)c4ccccc4)[C@H]21)C3(C)C [DOCETAXEL] | 0.00015 |  | 0.0012 | 0.0007 |  |
| C/C=C(/C)C(=O)O[C@@H]1CC(C)(C)C[C@@H]2C3=CC[C@@H]4[C@@]5(C)CCC(=O)[C@](C)(CO)[C@@H]5CC[C@@]4(C)[C@]3(C)CC[C@]21C(=O)O [ICTEROGENIN] | 15 | 7.6 | 5.8 | 11.3 | 6.8 |
| C/C=C(/C)C(=O)O[C@@H]1CC(C)(C)C[C@H]2C3=CC[C@@H]4[C@@]5(C)CCC(=O)C(C)(C)[C@@H]5CC[C@@]4(C)[C@]3(C)CC[C@@]12C(=O)O [LANTADENE A] | 15.8 | > 100 | 41.8 | 44.7 | 16.3 |
| CC(C)=CC(=O)O[C@@H]1CC(C)(C)C[C@@H]2C3=CC[C@@H]4[C@@]5(C)CCC(=O)C(C)(C)[C@@H]5CC[C@@]4(C)[C@]3(C)CC[C@]21C(=O)O [LANTADENE B] | 25.3 | > 100 | 11.4 | 44 | 16.1 |
